Results collected from several papers.
Each line is one published result; the experiments were not run side by side.
NR4A1: Nuclear receptor subfamily 4immunitygroup A member 1 (NR4A1, Homo sapiens, UniProt P22736)
KEAP1: Kelch-like ECH-associated protein 1 (KEAP1, Homo sapiens, UniProt Q14145)
folP: Dihydropteroate synthase (folP, Bacteria, UniProt P0AC13)

COc1cccc2c(Nc3ccc4[nH]c(C(=O)N/N=C/c5ccc(SC)cc5)cc4c3)cc(C)nc12 — Kd (NR4A1; binding; ITC): 2.3 µM
COc1cccc2c1C(=O)c1c(O)c3c(c(O)c1C2=O)C[C@@](O)(C(=O)CO)C[C@@H]3O[C@H]1C[C@H](N)[C@H](O)[C@H](C)O1 — IC50 (Solute carrier organic anion transporter family member 1B3 (SLCO1B3, Homo sapiens, UniProt Q9NPD5); transporter uptake; inhibitor; radiometric; 2 min): 7.7 µM
C=CS(=O)(=O)c1ccc(Nc2nc(OCC3CCCCC3)c3nc[nH]c3n2)cc1 — Kd (KEAP1; binding; SPR): 0.2 µM
N=C(N)NCCCC(=O)O — Kd (Alkaline phosphatase, tissue-nonspecific isozyme (ALPL, Homo sapiens, UniProt P05186); binding; ITC): 2 µM
CCOC(=O)C(C)c1n[nH]c2nc(N)[nH]c(=O)c2c1=O (centres unmarked) — Kd (folP; binding; SPR): 0.199 µM
CN(Cc1cnc2nc(N)nc(N)c2n1)c1ccc(C(=O)N[C@@H](CCC(=O)O)C(=O)O)cc1 — IC50 (Solute carrier organic anion transporter family member 1B3 (SLCO1B3, Homo sapiens, UniProt Q9NPD5, M233I); transporter uptake; inhibitor; radiometric; 2 min): > 100 µM
CCCCCCCCC(=O)c1cc(O)c(O)c(O)c1 — Kd (NR4A1; binding; ITC): 3.7 µM
OC[C@H]1OC(O)[C@H](O)[C@@H](O)[C@@H]1O (some centres unmarked) — Kd (ATP-dependent RNA helicase DDX18 (Homo sapiens, UniProt Q9NVP1); binding; MST): 77.2 µM
NC(=O)c1ncn([C@@H]2O[C@H](CO)[C@@H](O)[C@H]2O)n1 — Kd (5'-AMP-activated protein kinase catalytic subunit alpha-1 (PRKAA1, Homo sapiens, UniProt Q13131); binding; SPR): 6.75 µM
CC(=O)OCc1nn(C)c2nc(N)[nH]c(=O)c2c1=O — Kd (folP; binding; SPR): 0.0148 µM
O=C(O)/C=C/c1ccc(O)c(O)c1 — Kd (KEAP1; binding; SPR): 4.9 µM
